From ChEMBL document CHEMBL1135587, “Discovery and structure-activity relationship of N-(ureidoalkyl)-benzyl-piperidines as potent small molecule CC chemokine receptor-3 (CCR3) antagonists” (J Med Chem, 2002)

What was measured:
[1] = target: T1, C-C chemokine receptor type 1 (Homo sapiens, UniProt P32246); assay: Inhibitory activity against human Chemokine receptor type 1 expressed in chinese hamster ovary cells; type: cell-based, CHO
T1 sequence (P32246 whole entry): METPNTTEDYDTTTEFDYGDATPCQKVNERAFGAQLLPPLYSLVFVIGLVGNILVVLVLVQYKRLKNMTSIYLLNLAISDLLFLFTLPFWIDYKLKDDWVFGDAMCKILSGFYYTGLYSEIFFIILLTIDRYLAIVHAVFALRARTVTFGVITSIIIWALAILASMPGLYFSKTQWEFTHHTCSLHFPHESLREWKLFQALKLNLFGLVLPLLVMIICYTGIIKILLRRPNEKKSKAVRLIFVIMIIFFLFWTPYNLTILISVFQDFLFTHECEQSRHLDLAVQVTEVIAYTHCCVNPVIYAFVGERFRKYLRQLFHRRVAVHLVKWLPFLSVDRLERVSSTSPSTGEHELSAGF

[2] = target: T2, C-C chemokine receptor type 3 (Homo sapiens, UniProt P51677); assay: Inhibitory activity against recombinant human Chemokine receptor type 3 (CCR3) expressed in chinese hamster ovary cells; type: cell-based, CHO
T2 sequence (P51677 whole entry): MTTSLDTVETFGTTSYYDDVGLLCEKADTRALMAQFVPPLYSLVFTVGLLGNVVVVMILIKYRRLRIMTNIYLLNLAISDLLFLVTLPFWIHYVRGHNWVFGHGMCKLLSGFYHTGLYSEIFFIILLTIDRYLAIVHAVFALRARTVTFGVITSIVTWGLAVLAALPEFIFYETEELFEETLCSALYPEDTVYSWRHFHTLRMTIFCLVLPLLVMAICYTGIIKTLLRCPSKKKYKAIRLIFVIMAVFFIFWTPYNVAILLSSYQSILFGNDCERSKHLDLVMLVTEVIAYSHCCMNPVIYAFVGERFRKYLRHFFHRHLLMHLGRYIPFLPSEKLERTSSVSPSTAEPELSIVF
How it was run: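 CHO cells transfected with human CCR3, 5×10^5 per well, incubated 30 min at room temperature with 150 pM (final) 125I-labeled human eotaxin and compound. Binding buffer: RPMI 1640 with 0.5% BSA, 20 mM HEPES, 5 mM MgCl2. Filtration on protamine-treated filter plates, washed with binding buffer plus 0.5 M NaCl, filter counted. Nonspecific binding defined with 100 nM eotaxin. Percent inhibition taken against compound-free total binding. IC50 values are the mean of usually three determinations.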

| SMILES | IC50 [1] [nM] | IC50 [2] [nM] |
| --- | --- | --- |
| CN(C)CCNC(=O)NCC(CCCN1CCC(O)(c2ccc(Cl)cc2)CC1)(c1ccccc1)c1ccccc1 | 67 | 2230 |
| O=C(NCCc1ccc(F)cc1)NCC(CCCN1CCC(O)(c2ccc(Cl)cc2)CC1)(c1ccccc1)c1ccccc1 | 295 | 2200 |
| O=C(NCC(CCCN1CCC(O)(c2ccc(Cl)cc2)CC1)(c1ccccc1)c1ccccc1)Nc1ccccc1 | < 780 | 9800 |
| C[N+]1(Cc2cc3c(cc2NC(=O)Nc2cccc(C#N)c2)OCO3)CCC(Cc2ccccc2)CC1 (stereo not drawn) | – | 11 |
| O=C(Nc1cc(F)ccc1F)Nc1ccccc1CN1CCC(C(=O)c2ccccc2)CC1 | – | 4650 |
| N#CC(CCCN1CCC(Cc2ccccc2)CC1)(c1ccccc1)c1ccccc1 | > 50000 | 4600 |
| COc1cccc(NC(=O)Nc2ccccc2CN2CCC(Cc3ccccc3)CC2)c1 | > 10000 | 600 |
| COC(=O)c1ccc(CN2CCC(Cc3ccccc3)CC2)c(NC(=O)Nc2cccc(OC)c2)c1 | – | 777 |
| COc1cccc(NC(=O)Nc2ccccc2CCN2CCC(Cc3ccccc3)CC2)c1 | > 10000 | 180 |
| O=C(NCCN1CCCCC1)Nc1ccccc1CN1CCC(Cc2ccccc2)CC1 | > 50000 | 7600 |
| N#Cc1cccc(NC(=O)Nc2ccccc2CCN2CCC(Cc3ccccc3)CC2)c1 | > 10000 | 140 |
| N#CC(CCCN1CCN(Cc2ccccc2)CC1)(c1ccccc1)c1ccccc1 | > 50000 | 14100 |
| O=C(Nc1cccc(CN2CCC(Cc3ccccc3)CC2)c1)Nc1ccc2[nH]ncc2c1 | – | 620 |
| N#Cc1cccc(NC(=O)Nc2ccccc2C(O)CN2CCC(Cc3ccc(F)cc3)CC2)c1 (stereo not drawn) | – | 11 |
| C[N+]1(Cc2cc3c(cc2NC(=O)Nc2cccc(C#N)c2)OCO3)CCC(Cc2ccc(F)cc2)CC1 (stereo not drawn) | – | 2 |
| N#Cc1cccc(NC(=O)Nc2cc(CO)ccc2CN2CCC(Cc3ccccc3)CC2)c1 | – | 114 |
| O=C(Nc1ccc2[nH]ncc2c1)Nc1ccccc1CN1CCC(Cc2ccccc2)CC1 | > 10000 | 450 |
| COc1cccc(NC(=O)Nc2cc(CO)ccc2CN2CCC(Cc3ccccc3)CC2)c1 | – | 360 |
| O=C(Nc1ccccc1)Nc1cccc(CO)c1CN1CCC(Cc2ccc(F)cc2)CC1 | – | 53 |
| COc1cccc(NC(=O)NCc2ccccc2CN2CCC(Cc3ccccc3)CC2)c1 | – | 2400 |
| O=C(NCCN1CCCCC1)NCC(CCCN1CCC(O)(c2ccc(Cl)cc2)CC1)(c1ccccc1)c1ccccc1 | 360 | 2200 |
| COC(=O)c1cccc(NC(=O)Nc2cccc(C#N)c2)c1CN1CCC(Cc2ccc(F)cc2)CC1 | – | 7 |
| COc1cccc(NC(=O)Nc2ccccc2C(O)CN2CCC(Cc3ccc(F)cc3)CC2)c1 (stereo not drawn) | – | 21 |
| COC(=O)c1ccc(NC(=O)Nc2cccc(C#N)c2)c(CN2CCC(Cc3ccc(F)cc3)CC2)c1 | – | 67 |
| O=C(Nc1cccc(CN2CCC(Cc3ccccc3)CC2)c1)NC1CCN(Cc2ccccc2)CC1 | – | 3700 |
| NCC(CCCN1CCC(O)(c2ccc(Cl)cc2)CC1)(c1ccccc1)c1ccccc1 | 760 | 12000 |

| SMILES | IC50 [1] [nM] | IC50 [2] [nM] |
| --- | --- | --- |
| c1ccc(CCN2CCC(Cc3ccccc3)CC2)cc1 | > 50000 | 7100 |
| CC1C2=C(CC=CC2)C(=O)N1CC1CCN(CCc2ccccc2)CC1 (stereo not drawn) | – | 12000 |
| c1ccc(CC2CCN(Cc3ccccc3)CC2)cc1 | > 50000 | 8300 |
| O=C(NCC1CCCCC1)NCC(CCCN1CCC(O)(c2ccc(Cl)cc2)CC1)(c1ccccc1)c1ccccc1 | 125 | 2400 |
| COC(=O)c1ccc(NC(=O)Nc2cccc(OC)c2)c(CN2CCC(Cc3ccc(F)cc3)CC2)c1 | – | 64 |
| O=C(Nc1ccc(F)cc1)Nc1ccccc1CCN1CCC(Cc2ccc(F)cc2)CC1 | – | 35 |
| COc1ccc(NC(=O)NCC(CCCN2CCC(O)(c3ccc(Cl)cc3)CC2)(c2ccccc2)c2ccccc2)cc1 | 780 | 7600 |
| O=C(Nc1ccccc1)Nc1cccc(C(=O)O)c1CN1CCC(Cc2ccc(F)cc2)CC1 | – | 17 |
| O=C(Nc1cc(F)ccc1F)Nc1ccccc1C(O)CN1CCC(Cc2ccccc2)CC1 (stereo not drawn) | > 10000 | 410 |
| CC(C)(C)NC(=O)NCC(CCCN1CCC(O)(c2ccc(Cl)cc2)CC1)(c1ccccc1)c1ccccc1 | 71 | 3000 |
| O=C1CC2(CCc3ccccc32)C(=O)N1CC1CCN(CCc2ccccc2)CC1 (stereo not drawn) | – | 2000 |
| N#Cc1cccc(NC(=O)Nc2cc3c(cc2CN2CCC(Cc4ccccc4)CC2)OCO3)c1 | – | 237 |
| N#Cc1cccc(NC(=O)Nc2cccc(CN3CCC(Cc4ccccc4)CC3)c2)c1 | – | 450 |
| N#Cc1cccc(NC(=O)Nc2ccc(O)cc2CN2CCC(Cc3ccccc3)CC2)c1 | – | 277 |
| O=C(NCC(CCCN1CCC(O)(c2ccc(Cl)cc2)CC1)(c1ccccc1)c1ccccc1)NC1CCN(Cc2ccccc2)CC1 | 310 | 1620 |
| O=C(Nc1ccccc1)Nc1ccccc1CN1CCC(Cc2ccc(F)cc2)CC1 | – | 361 |
| O=C(NCCc1ccc(F)cc1)Nc1ccccc1CN1CCC(Cc2ccccc2)CC1 | – | 3800 |
| O=C(Nc1cc(F)ccc1F)Nc1ccccc1CN1CCC(Cc2ccccc2)CC1 | > 50000 | 1750 |
| COC(=O)c1ccc(NC(=O)Nc2cccc(C(C)=O)c2)c(CN2CCC(Cc3ccc(F)cc3)CC2)c1 | – | 42 |
| N#Cc1cccc(NC(=O)Nc2cccc(C(N)=O)c2CN2CCC(Cc3ccc(F)cc3)CC2)c1 | – | 3 |
| O=C(Nc1ccccc1)Nc1ccccc1C(O)CN1CCC(Cc2ccccc2)CC1 (stereo not drawn) | – | 249 |
| OC1(c2ccc(Cl)cc2)CCN(CCCCc2ccccc2)CC1 | – | 14500 |
| O=C(Nc1ccc2[nH]ncc2c1)Nc1cc2c(cc1CN1CCC(Cc3ccccc3)CC1)OCO2 | – | 260 |
| COC(=O)c1cccc(NC(=O)Nc2cccc(OC)c2)c1CN1CCC(Cc2ccc(F)cc2)CC1 | – | 11 |
| CC(=O)c1cccc(NC(=O)Nc2cc3c(cc2CN2CCC(Cc4ccccc4)CC2)OCO3)c1 | – | 228 |
| CC(=O)c1cccc(NC(=O)Nc2cc3c(cc2CN2CCC(Cc4ccc(F)cc4)CC2)OCO3)c1 | – | 40 |

| SMILES | IC50 [1] [nM] | IC50 [2] [nM] |
| --- | --- | --- |
| COc1cccc(NC(=O)Nc2ccccc2CCN2CCC(Cc3ccc(F)cc3)CC2)c1 | – | 11 |
| CC(=O)c1cccc(NC(=O)Nc2ccccc2CN2CCC(Cc3ccc(F)cc3)CC2)c1 | – | 125 |
| COC(=O)c1cccc(NC(=O)Nc2ccccc2)c1CN1CCC(Cc2ccc(F)cc2)CC1 | – | 9 |
| COc1cccc(NC(=O)Nc2ccc(CO)cc2CN2CCC(Cc3ccc(F)cc3)CC2)c1 | – | 47 |
| O=C(Nc1ccccc1)Nc1ccccc1C(O)CN1CCC(Cc2ccc(F)cc2)CC1 (stereo not drawn) | – | 24 |
| O=C(NCC(c1ccccc1)c1ccccc1)Nc1ccccc1CN1CCC(C(=O)c2ccccc2)CC1 | – | 3900 |
| C[N+]1(Cc2cc(O)ccc2NC(=O)Nc2cccc(C#N)c2)CCC(Cc2ccccc2)CC1 (stereo not drawn) | – | 21 |
| O=C(NCCCO)NC(Cc1ccccc1)c1ccccc1 (stereo not drawn) | – | 50000 |
| O=C(NCc1ccc2c(c1)OCO2)Nc1ccccc1CN1CCC(Cc2ccccc2)CC1 | – | 1750 |
| COc1ccc(NC(=O)NCc2ccccc2CN2CCC(Cc3ccccc3)CC2)cc1 | – | 1300 |
| N#Cc1cccc(NC(=O)Nc2ccc(CO)cc2CN2CCC(Cc3ccc(F)cc3)CC2)c1 | – | 55 |
| CC(=O)c1cccc(NC(=O)Nc2cc3c(cc2C[N+]2(C)CCC(Cc4ccc(F)cc4)CC2)OCO3)c1 (stereo not drawn) | – | 1 |
| O=C(NCc1ccc2c(c1)OCO2)Nc1ccccc1CN1CCC(C(=O)c2ccccc2)CC1 | – | 7350 |
| N#Cc1cccc(NC(=O)Nc2ccccc2CCN2CCC(Cc3ccc(F)cc3)CC2)c1 | – | 14 |
| c1ccc(CCCCN2CCN(Cc3ccccc3)CC2)cc1 | – | 8400 |
| N#Cc1cccc(NC(=O)NCc2ccccc2CN2CCC(Cc3ccccc3)CC2)c1 | – | 2800 |
| O=C(Cc1ccc(F)cc1)Nc1ccccc1CCN1CCC(Cc2ccc(F)cc2)CC1 | – | 153 |
| O=C(NCC(c1ccccc1)c1ccccc1)Nc1ccccc1CN1CCC(Cc2ccccc2)CC1 | – | 2650 |
| COc1cccc(NC(=O)Nc2cc3c(cc2CN2CCC(Cc4ccc(F)cc4)CC2)OCO3)c1 | – | 141 |
| Fc1ccc(CCCN2CCC3C(C2)c2cccc4c2N3CC4)cc1 (stereo not drawn) | – | 1000 |
| N#Cc1cccc(NC(=O)Nc2ccccc2CN2CCC(Cc3ccc(F)cc3)CC2)c1 | – | 310 |
| O=C(Nc1cc(F)ccc1F)Nc1ccccc1CN1CCC(c2ccccc2)CC1 | – | 11000 |
| N#Cc1cccc(NC(=O)Nc2ccc(C(N)=O)cc2CN2CCC(Cc3ccc(F)cc3)CC2)c1 | – | 8 |
| O=C(NCCc1ccc(F)cc1)Nc1ccccc1CN1CCN(Cc2ccccc2)CC1 | – | 9200 |
| N#Cc1cccc(NC(=O)Nc2c(CN3CCC(Cc4ccc(F)cc4)CC3)ccc3ccccc23)c1 | – | 529 |
| N#Cc1cccc(NC(=O)Nc2cc3c(cc2CN2CCC(Cc4ccc(F)cc4)CC2)OCO3)c1 | – | 85 |
